The source made the active and inactive calls. The calls are words filed in the database; no cut-off is given here.

These results are taken from ChEMBL document CHEMBL3616442, “Unconventional Knoevenagel-type indoles: Synthesis and cell-based studies for the identification of pro-apoptotic agents” (Eur J Med Chem, 2015).

One experiment concerns the target Tubulin (Homo sapiens) (UniProt P68371+Q9H4B7+P0DPH7+P68366+Q13509+Q71U36+P04350+Q3ZCM7+P07437+P68363+Q9BQE3+Q6PEY2+Q13885+Q9BVA1+Q9BUF5). Kind of experiment: Induction of Tubulin depolymerization in human MCF7 cells by immunofluorescence analysis. Format: cell-based. In outline:
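MCF-7 cells grown and treated on chamber slides, fixed in ice-cold 100% methanol, washed in PBS with 0.1% Triton X-100, blocked 30 min in 5% BSA, then mouse anti-tubulin for 1 h and Alexa 488 secondary for 1 h; DNA counterstained with 0.2 μg/mL propidium iodide for 2 min. Paclitaxel and PBOX-15 served as tubulin controls.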

The next experiment relates to Nucleic Acid. Kind of experiment: Induction of DNA intercalation of plasmid pQE30 DNA at 0.01 to 1 mM by electrophoretic mobility assay. Conditions: Escherichia coli. Format: nucleic-acid assay. In outline: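 Compound dissolved in methanol and incubated with double-strand plasmid pQE-30 DNA for 10 min at 37 °C; gel loading buffer added and samples run on 0.7% agarose to separate closed circular and supercoiled forms.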

Experiment [1] deals with HL-60. Put plainly: Induction of cell cycle arrest in human HL60 cells assessed as accumulation at G2/M phase after 18 hrs by propidium iodide staining based flow cytometric analysis. Format: functional. In outline: (§1)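 Propidium iodide/RNase A flow cytometry of ethanol-fixed cells, 10,000 gated events at 488 nm; G2/M fraction measured after 18 h treatment (HL-60, MCF-7) or 24 h (K562); mean ± S.E.M. of three independent experiments.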
For orientation: Flow cytometry measures light scatter and fluorescence of single cells or particles in a stream.

For experiment [2], the system named is MCF7. Put plainly: Induction of cell cycle arrest in human MCF7 cells assessed as accumulation at G2/M phase after 18 hrs by propidium iodide staining based flow cytometric analysis. Format: functional. In outline: as §1
For experiment [3], the system named is HL-60. Put plainly: Induction of apoptosis in human HL60 cells by propidium iodide staining based flow cytometric analysis. Format: functional. In outline: (§2)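 After treatment, cells harvested, fixed in ice-cold 70% ethanol at 4 °C, stained 30 min at 37 °C in the dark with 100 µg/mL propidium iodide plus 10 µg/mL RNase A; 10,000 gated cells analysed at 488 nm with debris excluded; apoptosis followed over time; mean ± S.E.M. of three independent experiments run in triplicate.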

The next experiment deals with MT4. Kind of experiment: Antiproliferative activity against human MT4 cells after 96 hrs by MTT assay. Conditions: MT4, 96 h. Format: functional, cell-based. In outline:
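Exponentially growing MT-4 cells (CD4+ human T-cells carrying integrated HTLV-1 genome), seeded at 1×10^5 cells/mL in RPMI-1640 with 10% FCS and antibiotics. Serial dilutions of compound (DMSO stock 100 mM, diluted in medium), 37 °C, 5% CO₂, 96 h. Viability read by MTT. 50% inhibition versus untreated controls by linear regression. Mean ± SD of three independent determinations.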

Experiment [4] deals with K562. Put plainly: Induction of apoptosis in human K562 cells by propidium iodide staining based flow cytometric analysis. Format: functional. In outline: as §2
For experiment [5], the system named is MCF7. Kind of experiment: Induction of apoptosis in human MCF7 cells by propidium iodide staining based flow cytometric analysis. Format: functional. In outline:
as §2

Experiment [6] deals with K562. Kind of experiment: Induction of cell cycle arrest in human K562 cells assessed as accumulation at G2/M phase after 24 hrs by propidium iodide staining based flow cytometric analysis. Format: functional. In outline:
as §1

Experiment [7] concerns K562. Put plainly: Antiproliferative activity against human K562 cells after 3 days incubation by alamar blue method. It is filed as functional. To be noted: for GI50: K562, 72 h. In outline: (§3)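 HL-60 and K562 grown in RPMI 1640, MCF-7 in DMEM, each with 10% FCS, penicillin G and streptomycin. Seeded at 4x10⁴ (HL-60, K562) or 2x10⁴ (MCF-7) cells per well with serial compound dilutions, incubated 3 days at 37 °C. Alamar blue added for 3 h at 37 °C in the dark, fluorescence read at ex 544/em 590 nm. IC50 versus untreated controls by linear regression.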
In general terms: The colour change of resazurin is a common sign of viable cells or microbes.

Experiment [8] relates to MCF7. Kind of experiment: Antiproliferative activity against human MCF7 cells after 3 days incubation by alamar blue method. To be noted: for GI50: MCF7, 72 h. It is filed as functional. In outline:
as §3

For experiment [9], the system named is HL-60. Put plainly: Antiproliferative activity against human HL60 cells after 3 days incubation by alamar blue method. Conditions: for GI50: HL-60, 72 h. It is filed as functional. In outline:
as §3

Experiment [10] is described as follows: Cytotoxicity against human SKMES1 cells after 96 hrs by MTT assay. Format: functional, cell-based. Conditions: SK-MES-1, 96 h. In outline: (§4)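 ATCC cell lines, mycoplasma-free by Hoechst staining. Haematological lines in RPMI-1640, solid-tumour and normal fibroblast lines in their own media, all with 10% FCS and antibiotics, at 37 °C in 5% CO₂. Compounds added as serial dilutions from a 100 mM DMSO stock diluted in medium. Viability by MTT after 96 h at 37 °C. Mean ± SD of three independent determinations.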
A general note: Tetrazolium dyes change colour on reduction, which living cells bring about.

The next experiment concerns WIL2-NS. Kind of experiment: Cytotoxicity against human WIL2-NS cells after 96 hrs by MTT assay. It is filed as functional, cell-based. In outline:
as §4

The next experiment deals with DU-145. Kind of experiment: Cytotoxicity against human DU145 cells after 96 hrs by MTT assay. Format: functional, cell-based. To be noted: DU-145, 96 h. In outline:
as §4

The subject of a further experiment is MRC5. Put plainly: Cytotoxicity against human MRC5 cells after 96 hrs by MTT assay. To be noted: MRC5, 96 h. It is filed as cell-based. In outline: as §4
Experiment [11] relates to MCF7. Put plainly: Cytotoxicity against human MCF7 cells after 96 hrs by MTT assay. Format: functional, cell-based. Conditions: MCF7, 96 h. In outline:
as §4

In a further experiment the test system is SK-MEL-28. Kind of experiment: Cytotoxicity against human SK-MEL-28 cells after 96 hrs by MTT assay. Format: functional, cell-based. Conditions: SK-MEL-28, 96 h. In outline:
as §4

Another experiment deals with CCRF-CEM. Put plainly: Cytotoxicity against human CCRF-CEM cells after 96 hrs by MTT assay. Format: functional, cell-based. In outline: as §4
The next experiment relates to CCRF-SB. Kind of experiment: Cytotoxicity against human CCRF-SB cells after 96 hrs by MTT assay. Format: functional, cell-based. In outline: as §4
The nature of experiment [12]: Cytotoxicity against human CRL7065 cells after 96 hrs by MTT assay. Conditions: CRL-7065, 96 h. It is filed as cell-based. In outline: as §4
In the next experiment the test system is HepG2. Put plainly: Cytotoxicity against human HepG2 cells after 96 hrs by MTT assay. Format: functional, cell-based. Conditions: HepG2, 96 h. In outline:
as §4

Take `CS(=O)(=O)/C(C#N)=C/c1c(-c2ccccc2)[nH]c2ccccc12`: the outcome at Tubulin (Homo sapiens) was Active. For the same compound, the result with Nucleic Acid was inactive. The Activity in the experiment on HL-60 [1] is 39.7%; in the experiment on MCF7 [2], 41.3%; in the experiment with HL-60 [3] (TDE = time-dependent effect), “tde”; with K562 [4], 47.5%; in the experiment on K562 [4] (TDE = time-dependent effect) it was “tde”; in the experiment on MCF7 [5] it was 28.4%. For the same compound, the Activity entry in the experiment on MCF7 [5] (TDE = time-dependent effect) was “tde”; in the experiment with K562 [6], 46.8%; in the experiment on K562 [7], “Dose-dependent effect”; in the experiment on MCF7 [8] it was “Dose-dependent effect”; in the experiment with HL-60 [9] it was “Dose-dependent effect”. In the experiment with MT4, this compound returned an EC50 of 0.3 µM. The concentration for 50% growth inhibition (GI50) in the experiment with K562 [7] was above 10 µM; in the experiment on MCF7 [8] it was above 10 µM; with HL-60 [9], 1.32 µM.
For the compound `CC(=O)OC1=C(c2cccc3ccccc23)Oc2cc3ccccc3cc2-n2cccc21`, the outcome on Tubulin (Homo sapiens) was Active.
Take `N#C/C(=C\c1c(-c2ccccc2)[nH]c2ccccc12)C(=O)c1cccs1`: the EC50 in experiment [10] came out at 4 µM; in the experiment with MT4, 0.4 µM; in the experiment on WIL2-NS it was 6.4 µM; in the experiment with DU-145, 11 µM; in the experiment with MRC5, 20 µM; in the experiment on MCF7 [11] it was 29 µM. In addition, the EC50 was 28 µM in the experiment on SK-MEL-28; 1.2 µM in the experiment on CCRF-CEM; 0.6 µM with CCRF-SB; 45 µM in experiment [12]; 25 µM in the experiment on HepG2. In addition, the Activity with HL-60 [3] was 61.3%; in the experiment on HL-60 [3] (TDE = time-dependent effect) it was “tde”; in the experiment with K562 [4] (TDE = time-dependent effect) it was “tde”; with MCF7 [5], 34.1%; with MCF7 [5] (TDE = time-dependent effect), “tde”; with K562 [7], “Dose-dependent effect”. The Activity entry with MCF7 [8] and in the experiment with HL-60 [9] was “Dose-dependent effect” throughout. The GI50 was above 10 µM in the experiment on K562 [7], above 10 µM in the experiment with MCF7 [8] and 2.11 µM in the experiment with HL-60 [9].

For orientation: EC50 means the concentration at which the effect is half-maximal. By GI50 is commonly meant the concentration giving 50% growth inhibition.
